hERG rescue = compounds protecting human hERG from proarrhythmic drug block. CHO-hERG, FluxOR thallium flux, dofetilide IC70 present. activation (rescue from dofetilide block), less the hit threshold, % at 10 µM. 310,000 compounds, 0.51% hits;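 active means activation above the mean of controls blocked by dofetilide plus 5 SD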;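 further: thallium influx through hERG after potassium depolarization seen as dye fluorescence rise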
KCNK3 inh = human KCNK3 channel inhibition, primary screen | 340,000 compounds, 0.84% hits | CHO-KCNK3 thallium flux, FluxOR fluorescence; active compounds read low | AID 602410 | B-score at 10 µM | O14649;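 active means B-score under library mean minus 4 SD, starting fluorescence ratio at most library mean plus 5 SD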;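 further: more negative B-score means stronger inhibition of thallium flux through KCNK3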
Kir21 block = Kir2.1 (mouse) channel inhibition; 310,000 compounds, 0.85% hits; AID 1672; P35561; B-score at 10 µM; HEK293-Kir2.1, FluxOR thallium flux fluorescence; active compounds read low;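 active means fluorescence ratio B-score at or below minus 3 SD of library scores, with starting-brightness B-score within 2 SD, cut at about -4.2 in these data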;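 further: channel flux triggered by added potassium and thallium sulfate stimulus; B-score of peak minus minimum fluorescence over baseline after thallium stimulus; more negative B-score means stronger Kir2.1 block with less thallium influx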
KCNQ1 block = human KCNQ1 channel inhibition; AID 2642; CHO-K1 KCNQ1, FluxOR thallium flux fluorescence; active compounds read high; B-score at 10 µM; P51787; 310,000 compounds, 1.3% hits;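 active means compounds whose thallium flux B-score, printed positive for inhibition, exceeds three library SD while starting fluorescence stays within three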;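 further: channel opened by potassium depolarization with thallium stimulus after 20 min compound exposure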
KCNK9 block = human KCNK9 channel inhibition; Q9NPC2; HEK293 KCNK9, FluxOR thallium flux fluorescence; active compounds read low; B-score at 10 µM; 310,000 compounds, 1.2% hits;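 active means ratio B-score over 3 SD below the library mean, with starting fluorescence within 5 SD of its mean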;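 further: negative B-score means less thallium flux so channel inhibition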
Target sequence (Q9NPC2 whole entry, looked up): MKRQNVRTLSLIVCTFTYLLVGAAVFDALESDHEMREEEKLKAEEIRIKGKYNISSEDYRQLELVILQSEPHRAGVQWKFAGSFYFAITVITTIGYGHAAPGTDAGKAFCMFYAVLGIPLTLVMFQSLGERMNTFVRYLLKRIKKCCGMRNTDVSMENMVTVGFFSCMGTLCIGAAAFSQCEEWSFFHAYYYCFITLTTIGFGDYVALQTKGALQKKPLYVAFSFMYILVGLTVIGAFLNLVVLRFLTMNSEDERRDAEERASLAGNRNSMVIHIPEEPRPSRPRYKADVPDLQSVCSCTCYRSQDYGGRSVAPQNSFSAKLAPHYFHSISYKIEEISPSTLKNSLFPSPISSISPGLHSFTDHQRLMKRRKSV
KCNQ1 act = potentiators or activators of human KCNQ1 potassium channel | AID 2648 | B-score at 10 µM | P51787 | CHO-K1 KCNQ1, thallium flux FluxOR fluorescence; active compounds read high | 310,000 compounds, 0.35% hits;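 active means fluorescence ratio B-score, a plate-corrected score, at least three library SD, with initial intensity B-score within 5 SD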
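Assay system: CHO-K1 cells stably expressing KCNQ1; Medium: assay buffer with matched DMSO; Also added: K+/Tl+ depolarizing stimulus; Dosing: single dose; Timing: dye 90 min, compound 20 min, room temperature; Measured by: kinetic FluxOR thallium fluorescence, 10-s 1-Hz baseline, 110-s post-stimulus read; Read-out: peak-minus-minimum fluorescence over initial fluorescence, negative-control normalized, B-scored.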
KCNK9 block conf = confirmation of human KCNK9 potassium channel inhibitors. 4,900 compounds, 43% hits. inhibition, % at 10 µM. shares compounds with KCNK9 block. HEK293 KCNK9 cells, FluxOR thallium flux fluorescence. AID 492992;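 active means thallium signal inhibited by more than 5 SD of the compound-free buffer control wells, on both duplicate plates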;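 further: 0% = assay buffer control wells without compound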
Kir2-1 spec = selectivity of KCNK9 modulators against mouse Kir2.1; Kir2.1 cells, FluxOR thallium flux fluorescence; inhibition, % at 10 µM; shares compounds with KCNK9 block; 4,900 compounds, 4% hits;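 active means thallium signal drop more than 5 SD beyond the mean of the no-compound control wells, seen in both duplicate plates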;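 further: signal is fluorescence rise after thallium addition divided by baseline fluorescence; plate controls were assay buffer only for no effect and full block by chlorpromazine control for full effect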
HEK293 Tl ctr = second check of KCNK9 modulator effects in non-induced HEK293 cells. shares compounds with KCNK9 block. FluxOR thallium flux. AID 492997. inhibition, % at 10 µM. 4,900 compounds, 40% hits;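 active means thallium signal drop beyond 5 SD of the untreated control mean, on both duplicate plates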;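 further: plate controls were buffer only IC0 wells for no effect and SID17386958 at its maximal inhibitory level for full effect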
* hit, by the source's call; i = inactive; · = not tested or not shown. A selection: hits, their analogues and other compounds. The true share with any hit is near 3.7%.

SMILES | hERG rescue | KCNK3 inh | Kir21 block | KCNQ1 block | KCNK9 block | KCNQ1 act | KCNK9 block conf | Kir2-1 spec | HEK293 Tl ctr
OC(COC(c1ccc(Cl)cc1)c1ccc(Cl)cc1)CN1CCN(c2ccccn2)CC1 (stereo not drawn) | -34 | i | 1.5 | i | i | i | i | i | i
CCCCCC1CCC(c2n[nH]c(=S)n2C)CC1 (stereo not drawn) | -5 | i | -0.02 | i | i | i | · | · | ·
COc1cccc(N2CCN(C(=O)CCSCc3ccccc3F)CC2)c1 | -21 | i | 1.1 | i | i | i | i | i | i
COCCCn1c(SCC(=O)NC2CCCC2)nnc1-c1cccs1 | -2 | i | 2.5 | i | i | i | · | · | ·
Cc1onc(-c2c(Cl)cccc2Cl)c1C(=O)c1ccc(F)cc1 | -8 | i | -2.2 | i | i | i | · | · | ·
CCOC(=O)c1c(NC(=O)C2CCN(S(=O)(=O)c3cccs3)CC2)sc(C)c1C | -6 | i | 0.35 | i | i | i | i | i | i
Clc1cccc2sc(N3CCCCC3)nc12 | -9 | i | 1.6 | i | i | i | · | · | ·
CN(c1ccccc1)S(=O)(=O)c1cccc(NC(=O)CSc2n[nH]c(N)n2)c1 | -22 | i | -0.79 | i | i | i | i | i | i
Cc1ccc(C)c(-c2csc(NC(=O)C3=COCCO3)n2)c1 | -23 | i | 0.04 | i | -8.3* | i | i | i | 38%*
C=CCN(c1ccccc1)S(=O)(=O)c1ccc2c(c1)NC(=O)C(C)S2 (stereo not drawn) | -2 | i | -3.3 | i | i | i | · | · | ·
CCCCn1c(N)c(N(CCOC)C(=O)c2ccc(N3CCCC3)c([N+](=O)[O-])c2)c(=O)[nH]c1=O | -14 | i | 1.2 | i | i | i | · | · | ·
COc1ccc(S(=O)(=O)n2ccc(-c3cnc(-c4ccccc4)s3)n2)cc1 | -8 | i | -0.32 | i | -10* | i | i | i | 31%*
CN1C[C@@H]2[C@@H]3C(=O)N(C)C(=O)[C@@H]3[C@](C)(C1=O)N2C(=O)c1ccccc1 | · | i | · | · | · | · | · | · | ·
COC(=O)c1ccc2c(CCO)c[nH]c2c1 | -6 | i | 1.4 | i | i | i | · | · | ·
Brc1ccccc1-c1nnc2sc(Cc3ccccc3)nn12 | -5 | i | 1.4 | i | -15* | i | 36%* | i | 26%*
O=C(CS(=O)(=O)c1ccccc1)NCc1ccc(Cl)cc1 | -5 | i | -0.97 | i | i | i | · | · | ·
COc1cccc(-n2ccn(CC(=O)NCCc3ccccc3)c(=O)c2=O)c1 | -5 | i | 1.2 | i | i | i | · | · | ·
CC(C)(C)OC(=O)COc1cc(O)c2c(=O)cc(-c3ccccc3)oc2c1 | -10 | i | -0.92 | 10* | -12* | i | 43%* | i | 34%*
CN(C(=O)COC(=O)c1ccccc1OCc1ccc(F)cc1)C1CCS(=O)(=O)C1 (stereo not drawn) | · | i | · | · | · | · | · | · | ·
COc1ccc(C(=O)C2CCCN(C(=O)c3cccs3)C2)cc1F (stereo not drawn) | -13 | i | -1.3 | i | i | i | i | i | i
COc1ccc(C2(c3ccc(OC)cc3)NC(=O)N(CC(=O)NC3CCS(=O)(=O)C3)C2=O)cc1 (stereo not drawn) | · | i | · | · | · | · | · | · | ·
CCOc1cc(NC(=O)C2CC2)c(OCC)cc1NC(=O)c1cc(OC)c(OC)c(OC)c1 | -10 | i | 0.55 | i | i | i | · | · | ·
Cc1cc(C)n(-c2nc3ccccc3nc2Nc2ccc3[nH]c(=O)[nH]c3c2)n1 | 0 | i | 1.1 | i | i | i | · | · | ·
CCOC(CCn1c(SCc2cccc([N+](=O)[O-])c2)nc2ccccc2c1=O)OCC | -6 | i | 0.26 | i | -15* | i | 68%* | i | 45%*
CC1CCCCN1C(=O)CSc1nc2c(c(=O)n(C)c(=O)n2C)n1C (stereo not drawn) | -9 | i | 0.3 | i | i | i | · | · | ·
SMILES | hERG rescue | KCNK3 inh | Kir21 block | KCNQ1 block | KCNK9 block | KCNQ1 act | KCNK9 block conf | Kir2-1 spec | HEK293 Tl ctr
COc1cc(C2SCC(=O)N2c2nnc(C34CC5CC(CC(C5)C3)C4)s2)cc(OC)c1OC (stereo not drawn) | -6 | i | 1.1 | i | i | i | i | i | i
O=C(/C=C/c1ccccc1)NC(NC(=S)Nc1cc(Cl)ccc1Cl)C(Cl)(Cl)Cl (stereo not drawn) | -11 | i | 1.1 | 11* | i | i | i | i | i
COc1cc(OC)nc(Oc2ccccc2C(=O)Oc2ccccc2Cl)n1 | 1 | i | -3.6 | i | -11* | i | 42%* | i | 28%*
CCn1c(=O)c(C(C)=O)nc2ccccc21 | -5 | i | 0.2 | i | i | i | · | · | ·
CCCOc1ccc(-c2c(=O)n(O)c3ccccc3[n+]2[O-])cc1 | 28* | i | -0.8 | i | -8.9* | i | i | i | i
Cc1ccc(S(=O)(=O)NN=C2C(=O)C3CCC2C3Cl)cc1 (stereo not drawn) | · | i | · | · | · | · | · | · | ·
O=C(C1CCCN(S(=O)(=O)c2cccc3cccnc23)C1)N1CCc2ccccc21 (stereo not drawn) | -12 | i | 1.5 | i | i | i | i | i | i
CCCCS(=O)(=O)N1CCCC(C(=O)NCC2CCCO2)C1 (stereo not drawn) | -5 | i | -0.62 | i | i | i | · | · | ·
Cc1ccc(NC(=O)CCn2nnc3ccccc32)cc1 | -4 | i | 0.73 | i | i | i | · | · | ·
CC(=NNc1nc2ccccc2s1)c1ccncn1 | · | i | · | · | · | · | · | · | ·
COc1ccc(C(=O)C2CCCN(C(=O)c3cc(C(C)C)no3)C2)cc1F (stereo not drawn) | -5 | i | -0.01 | i | i | i | i | i | i
CCS(=O)(=O)c1ccc(O)c(NC(=O)CC2(CC(=O)O)CCCC2)c1 | -10 | i | 1.6 | i | i | i | · | · | ·
Cc1ccc(/C=N/N2CCN(C3c4ccccc4-c4ccccc43)CC2)s1 | -5 | i | -0.62 | i | i | i | i | i | i
